From ChEMBL document CHEMBL1135806, “Synthesis, biological evaluation, and quantitative structure-activity relationship analysis of new Schiff bases of hydroxysemicarbazide as potential antitumor agents” (J Med Chem, 2002)

Test system: L1210
Assay: Activity against lymphocytic murine leukemia cell line L1210 using MTS/PES microculture tetrazolium assay
Format: functional, cell-based
Conditions: Mus musculus
Procedure, shortened: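 L1210 cells kept in RPMI-1640 with 10% FBS and penicillin/streptomycin, 37 °C, 5% CO2. Seeded at 1×10^5/mL. DMSO stocks diluted in medium to six concentrations, 2×10⁻³ to 1×10⁻⁸ M, in triplicate; final DMSO 1% at top dose, otherwise <0.25%. Incubated 65 h, then MTS/PES for 3 h, A490. Inhibition relative to DMSO control; IC50 by probit regression; repeated at least twice.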

Row | IC50 [µM] | SMILES
1 | 399 | O=C(NO)N/N=C/c1cccc([N+](=O)[O-])c1
2 | 944 | CC(=O)Nc1ccc(/C=N/NC(=O)NO)cc1
3 | 317 | COc1ccc(/C=N/NC(=O)NO)cc1
4 | 5.4 | O=C(NO)N/N=C/c1c2ccccc2c(Cl)c2ccccc12
5 | 178 | O=C(NO)N/N=C/c1ccc2c(c1)OCCO2
6 | 477 | O=C(NO)N/N=C/c1c[nH]c2ccccc12
7 | 48.1 | O=C(NO)N/N=C/c1ccc(OCc2ccccc2)cc1
8 | 10.1 | O=C(NO)N/N=C/c1cc(Br)ccc1O
9 | 208 | N#Cc1ccc(/C=N/NC(=O)NO)cc1
10 | 369 | COc1cccc(/C=N/NC(=O)NO)c1
11 | 30.1 | COc1ccc(OC)c(/C=N/NC(=O)NO)c1
12 | 42.7 | O=C(NO)N/N=C/c1ccc(-c2ccccc2)cc1
13 | 60.2 | COc1ccc(/C=N/NC(=O)NO)c(O)c1
14 | 32.2 | CC(C)c1ccc2occ(/C=N/NC(=O)NO)c(=O)c2c1
15 | 39.5 | O=C(NO)N/N=C/c1cccc(C(F)(F)F)c1
16 | 891 | Cc1cccc(/C=N/NC(=O)NO)n1
17 | 282 | NNC(=O)NO
18 | 7.2 | O=C(NO)N/N=C/c1cc(Br)cc(Br)c1O
19 | 131 | O=C(NO)N/N=C/c1ccc(O)cc1O
20 | 821 | O=C(NO)N/N=C/c1cc([N+](=O)[O-])cc([N+](=O)[O-])c1O
21 | 37.7 | COc1cc(Br)cc(/C=N/NC(=O)NO)c1O
22 | 446 | CN(C)c1ccc(/C=N/NC(=O)NO)cc1
23 | 607 | O=C(NO)N/N=C/c1cccnc1
24 | 80.4 | O=C(NO)N/N=C/c1cccc(I)c1
25 | 28.2 | O=C(NO)N/N=C/c1coc2c(Cl)cc(Cl)cc2c1=O
26 | 4.7 | O=C(NO)N/N=C/c1cc(I)cc(I)c1O
27 | 91.4 | COc1cc(O)c(/C=N/NC(=O)NO)c(OC)c1

Row | SMILES | IC50 [µM]
28 | O=C(NO)N/N=C/c1ccc(O)c(O)c1O | 2.7
29 | Cc1c2ccccc2c(/C=N/NC(=O)NO)c2ccccc12 | 4.4
30 | O=C(NO)N/N=C/c1ccc([N+](=O)[O-])s1 | 10.6
31 | O=C(NO)N/N=C/c1cc(Cl)cc(Cl)c1O | 6.5
32 | NNC(N)=O [HYDRAZINECARBOXAMIDE] | > 2190
